Results from ChEMBL document CHEMBL4513216, “Probing the Open Global Health Chemical Diversity Library for Multistage-Active Starting Points for Next-Generation Antimalarials” (ACS Infect Dis, 2020).

Assay: Toxicity liver stage against HepG2, at 10uM
Type: cell-based
Design: test concentration 10 uM, cell line HepG2-A16-CD81EGFP
Settings: human, HepG2-A16-CD81EGFP cells; read-out: INHIBITION
Procedure, shortened: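 Uninfected HepG2-A16-CD81EGFP cells, 3 × 10^3 per well, 1536-well, plated on prespotted compound at 10 μM final, parasite-free screening media added to match infected plates; puromycin 10 μM positive, DMSO 0.5% negative; run in parallel with 48 h PbLuc assay at 37 °C, 5% CO2; viability by CellTiter-Glo luminescence, normalized to controls.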

| Compound | cytotoxicity at 10 µM |
| --- | --- |
| CS(=O)(=O)N1C[C@@H]2COC[C@@H](CC(=O)N3CCCO3)[C@@H]2C1 | 11.1% |
| CC(NC(=O)NCc1c(F)cccc1Cl)(C(=O)O)c1ccco1 (centres undefined) | -3.23% |
| Cc1cc(CN2CCCC(Cn3cncn3)C2)no1 (centres undefined) | -2.12% |
| COCCC(=O)N1CCN(CCN(C)C)c2ncccc2C1 | -4.11% |
| O=C(C1CCOCC1)N1CCN(CC2CC2)c2ncccc2C1 | -107% |
| Cc1cn(CC(=O)NC2CCN(S(C)(=O)=O)CC2)c2ccccc12 | 1.44% |
| Cn1ncc2c(NCC3CCS(=O)(=O)C3)nc(-c3ccncc3)nc21 (centres undefined) | -3.91% |
| Cc1ccc(CNC2CCc3nc(C(C)C)nn3C2)o1 (centres undefined) | -1.85% |
| Cn1c(-c2ccccc2)nn(CCNS(=O)(=O)c2ccccc2Cl)c1=O | -2.85% |
| COCCN1C[C@@H]2[C@@H](OC)CCN(Cc3ccsc3)[C@@H]2C1 | 2.78% |
| Cc1ccc(N2CC[C@H](OCC3CC3)[C@@H]2Cc2cnn(C)c2)nn1 | -10.7% |
| O=C(NCC1(COc2cnccn2)C[C@@H](O)[C@@H](O)C1)C1CCCC1 (some centres undefined) | -1.81% |
| COc1ccc2c(c1)C1(CCN(Cc3cnn(C)c3)CC1)N(C)CC2 | -136% |
| CCn1c(C2CCCN(C(=O)C(C)(C)OC)C2)nn(CCN(C)C)c1=O (centres undefined) | -1.94% |
| COc1ccc(CNCC(C)Oc2ccccn2)cc1Cl (centres undefined) | 7.36% |
| CCN(CC(=O)NC)C(=O)Cc1csc(C(C)C)n1 | -3.61% |
| CCc1ncc(-c2cn(CCSc3ncn[nH]3)nn2)cn1 | 1.41% |
| N#CC(NC(=O)CNC(=O)c1ccccc1)c1ccsc1 (centres undefined) | 1.8% |
| CC(C)(C)c1cc2ncn(CCCN3CCCCC3CO)c(=O)c2s1 (centres undefined) | -5.39% |
| Cn1cc(CC(=O)N2CCCC(c3cc(C(F)(F)F)[nH]n3)C2)cn1 (centres undefined) | -7.11% |
| CCN(CC)c1ccc(CNC(=O)C2(C)CCOCC2)cc1F | -4.08% |
| CN(C)CC1CN(Cc2coc(-c3ccccc3)n2)CCO1 (centres undefined) | -10.8% |

| Compound | cytotoxicity at 10 µM |
| --- | --- |
| O=c1oc(-c2ccc(F)cc2)nn1CN1CCCCC1 | -4.35% |
| Cc1nc(N2CCCC2)nc2c1CCN(C(=O)CC1CC1)CC2 | -9.6% |
| Cc1ccc(C2CSCCN2C(=O)NCc2cccnc2)cc1 (centres undefined) | 5.48% |
| COCC1CN(C(=O)Cc2ccccn2)Cc2cn(CC3CC3)nc21 (centres undefined) | -1.32% |
| Nc1nccnc1C(=O)N1CCN(Cc2cccc3ccccc23)CC1 | -108% |
| O=C(Nc1ccc(-c2ccccc2)cc1)N1C[C@@H]2CNC[C@]2(C(=O)O)C1 | -44.7% |
| CN(Cc1ccc2c(c1)OCO2)Cc1nc2c(cnn2C)c(=O)[nH]1 | -3.63% |
| CC(NC(=O)NCCNc1cccc(F)c1C#N)c1cccs1 (centres undefined) | -1.31% |
| COC1CCN(c2ccc(NC(=O)Cn3cccn3)cc2)CC1 | 2.04% |
| CSCCC1c2nc[nH]c2CCN1Cc1ccccc1C#N (centres undefined) | -1.57% |
| O=C(CCN1CCCN(c2nccs2)CC1)Nc1ccccc1 | 10.5% |
| Cc1ccc(CNC(=O)C2CCN(C(=O)c3ccccc3)CC2)n1C | 1.2% |
| Cc1cc2occ(CC(=O)N3CCC(O)(CN(C)C)C3)c2cc1Cl (centres undefined) | -6.55% |
| CN(Cc1ccsc1)C(=O)CS(=O)(=O)Cc1ccc(Cl)c(Cl)c1 | -0.987% |
| CCOc1ccc(CN(CC)C(=O)c2ccc(C)[nH]c2=O)cc1OC | -6.83% |
| COc1ccc(CNC(=O)CCSCc2csc(C)n2)cn1 | -21.4% |
| O=C1CC2(CCCNC2)C(=O)N1Cc1ccc(F)cc1 (centres undefined) | 1.65% |
| Cc1[nH]nc(CCC(=O)NCC2CCCN(C3CCCC3)C2)c1C (centres undefined) | -7.7% |
| Cc1cc(C(NC(=O)CNS(C)(=O)=O)C(C)C)c(C)s1 (centres undefined) | 5.2% |
| O=C(NC[C@H]1OC[C@@H]2CCN(Cc3ccco3)C[C@@H]21)c1ccnnc1 | -143% |
| O=C(c1cnccn1)N1CCC(F)(F)C2(CCN(c3ccccn3)C2)C1 (centres undefined) | 11.9% |
| Cc1nn(CCO)cc1CN1CCCN(C2CCCC2)CC1 | 0.292% |

| Compound | cytotoxicity at 10 µM |
| --- | --- |
| CN(CC1CCOCC1)C(=O)NCCCN1CCCCC1 | 0.105% |
| CCN(c1ccc(C(=O)NCCCN2CCCCC2)cc1)S(=O)(=O)CC | 7.91% |
| CCn1c(CN2CCCC(O)(c3ccc(F)cc3)CC2)cnc1SC (centres undefined) | -0.466% |
| N#Cc1ccc(N2CCN(c3ccc4nncn4n3)CC2)nc1 | -13.3% |
| N#Cc1cccnc1N1CCCC(CO)(Cc2ccccc2F)C1 (centres undefined) | 4.01% |
| O=C(NCc1nc(C2CCCCC2)no1)C1CC(=O)N(C2CC2)C1 (centres undefined) | 1.5% |
| CS(=O)(=O)N1CCO[C@@H]2CN(C(=O)C3CCOC3)CC[C@@H]2C1 (some centres undefined) | -108% |
| O=C(N1CCCC1)N1CCc2c(CNc3ncccn3)cncc2C1 | 3.97% |
| O=C(NCC1CCOCC1)[C@@H]1C[C@@H]2[C@@H](CCN2Cc2ccoc2)O1 | 5% |
| Cc1ccc2c(c1)CN(C(=O)c1cccnc1)C(CN(C)C)CO2 (centres undefined) | -25.5% |
| CC(C)Oc1ccc(CN2CCN3CCN(C)CC3C2)cc1CO (centres undefined) | -3.42% |
| CCOCC(=O)NCC(Cc1cccc(F)c1)n1cccc1 (centres undefined) | -6.22% |
| Cc1noc([C@@]23CCO[C@@H]2CCN(C(=O)c2cc(C)c(C)s2)C3)n1 | 8.73% |
| O=C(NCc1ccc(Cl)cc1Cl)NCC1(O)CCSC1 (centres undefined) | -9.12% |
| COc1ccc(SC(C)C(=O)N2CCC(NC(=O)C3CC3)CC2)cc1 (centres undefined) | -9.11% |
| Cc1nccn1-c1ccc(=O)n(CCNC(=O)c2cccs2)n1 | -5.51% |
| CN(CC(F)(F)F)C(=O)CNC(=O)Cc1ccc(O)cc1Cl | -1.11% |
| COC(=O)[C@@H]1CCCN1C(=O)c1cn(C/C=C/c2ccccc2)nn1 | 3.61% |
| CC(C)N(C)[C@@H]1CCN(C(=O)c2ccc[nH]2)[C@H]1Cc1cnn(C)c1 | -72% |
| COc1ccc(CC2(CO)CCN(c3cc(C(N)=O)ccn3)CC2)cc1 | -2.41% |
| CN(C)c1ncc2c(n1)C1(CCN(Cc3ccccc3)C1)COC2 (centres undefined) | -5.07% |
| Cc1cc(N2CCCN(C(C(=O)O)c3cccc(C)c3F)CC2)ccn1 (centres undefined) | -2.11% |

| Compound | cytotoxicity at 10 µM |
| --- | --- |
| C[C@H](c1ccc(Cl)cc1)n1c(C2CC2)n[nH]c1=O | 9.33% |
| CCCc1cc(=O)[nH]c(-n2nc(C3CC3)cc2N)n1 | 31.3% |
| Cc1cc2c(N)nc(=O)n(CC(=O)Nc3ccccc3)c2s1 | 1.54% |
| COCC(=O)N1CCCC(c2csc(NC(C)=O)n2)C1 (centres undefined) | -17.2% |
| COC(CNC(=O)N1CCC(n2cncn2)CC1)c1ccccc1 (centres undefined) | 4.33% |
| CN1CCC(c2nnc(CN3CCCCC3)n2C)CC1 | 16.4% |
| CCN(CC)C(=O)c1nnn(-c2ccc(C)cc2)c1C1CC1 | -8.35% |
| Cn1cc(C2=NOC(C(=O)NC3(c4ccccc4)CCCC3)C2)cn1 (centres undefined) | -0.34% |
| O=C(c1ccncc1)N1CCCn2c(CN3CCCC3)nnc2C1 | -76.9% |
| CC(Cn1cccn1)NC(=O)NCCCN1CCc2ccccc2C1 (centres undefined) | -3.08% |
| COc1ncccc1CN1CCC2(CC1)CC(OCC1CC1)CO2 (centres undefined) | 4.33% |
| CS(=O)(=O)CCN(CC1CCCO1)C1CCCC1 (centres undefined) | 4.4% |
| COCCn1cncc1CN1CCCC(C)(c2ccccc2)C1 (centres undefined) | 0.363% |
| CCC(NC(=O)CCNC(=O)c1ccccc1F)c1cc(C)ccn1 (centres undefined) | -11.4% |
| Cc1noc(C(C)C)c1C(=O)NS(=O)(=O)c1cccnc1 | 0.345% |
| O=C(NCC(F)F)c1cnc(C2CCCN2)cn1 (centres undefined) | 0.13% |
| N[C@@H]1c2ccccc2C2(CCN(c3cccc(C(F)(F)F)n3)CC2)[C@H]1O | 0.243% |
| O=C(O)COc1ccc(CN2CCCC(CCc3ccccc3)C2)cc1 (centres undefined) | 12.1% |
| Cc1nnc(NCCc2coc(-c3ccc(F)cc3)n2)c(C#N)c1C | -16.3% |
| Cn1ccc(C(=O)N(CC(F)F)c2cccc(Cl)c2)cc1=O | 0.541% |
| Cc1ccc(-c2cn3c(n2)CO[C@@H](CNCc2nccn2C)C3)cc1 | -10.6% |
| CCN1CC2(CCC1=O)CCN(C(=O)c1cn3cccnc3n1)CC2 | -9.7% |

| Compound | cytotoxicity at 10 µM |
| --- | --- |
| CCOc1ccccc1N1CCN(C(=O)NCc2cc[nH]n2)CC1 | 5.48% |
| CN1C(=O)[C@@H]2CC[C@H]1CN(C(=O)Nc1ccccc1C(F)(F)F)C2 | -2.53% |
| Cc1cnn(CC2CCCN2C(=O)c2cccc(-n3cnnn3)c2)c1 (centres undefined) | -4.3% |
| O=C(NCCN1CCOC1=O)c1cc(-c2ccccc2)on1 | 12.3% |
| CCC(CNC(=O)c1ccco1)N1CCc2ccccc2C1 (centres undefined) | 18.3% |
| CCCn1nc(C)c(-c2cncn2CCN(C)C2CCCC2)c1C | 4.16% |
| COCc1nc(CNC2CCCc3c2cnn3C(C)(C)C)cs1 (centres undefined) | -1.62% |
| CNC(=O)CN1CC[C@H]2CN(C(=O)c3cccn3C)C[C@H]2C1 | 2.31% |
| COc1ccc(Cl)cc1NC(=O)CN1CCc2nc(NC(C)=O)sc2C1 | -4.2% |
| CCOC(=O)N1CCC2(CC1)N=C(CCC(C)C)NC2=O | -6.55% |
| CNCC(=O)N[C@H]1CN(c2nc(C)c3c(n2)CCCC3)C[C@@H]1C1CC1 | 13.2% |
| Cc1nc(O)cc(C2CCN(C(=O)c3[nH]nc4c3CC(C)CC4)CC2)n1 (centres undefined) | 3.06% |
| CC(=O)N1CCC2(CCN(CC3CCCCC3)C2)CC1 | 2.05% |
| CC(Cc1cccc(F)c1)C(=O)NS(=O)(=O)c1ccc2c(c1)OCCO2 (centres undefined) | 9.83% |
| COCCN1CC(C(=O)Nc2ccc3c(c2)CCC(=O)N3C)CC1=O (centres undefined) | 6.18% |
| CCCn1nccc1NC(=O)CN1CCc2c(nc(C(C)C)n2C)C1 | 4.02% |
| COc1ccccc1N1CCN(C(=O)CCc2nncn2C)C(C)C1 (centres undefined) | 16% |
| Cc1noc(CNc2c(N3CCCC3)cccc2N2CCCC2)n1 | 0.184% |
| CC(C)c1nnc(NC(=O)Cc2ccc(F)cc2)[nH]1 | -8% |
| CCn1cnnc1CN(C)Cc1nc(-c2cc(OC)ccc2F)oc1C | -1.32% |
| COCCNC(=O)Cn1c(-c2ccco2)cc2cccnc21 | -5.09% |
